# According to ChEMBL document CHEMBL4819122, “Novel 4-(piperazin-1-yl)quinolin-2(1H)-one bearing thiazoles with antiproliferative activity through VEGFR-2-TK inhibition” (Bioorg Med Chem, 2021):
# Activity calls are given as the source filed them. The rule behind the calls is not given here.
# Experiments:
# SR = test: Cytotoxicity against human SR assessed as growth inhibition at 10 uM by NCI protocol relative to control; assay type: functional; conditions: read-out: GI
# In short: (§1)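 Run by the NCI under its standard protocol: one dose of 10 μM against a sixty-line panel from nine human tumour tissues. Result given as percent growth inhibition of treated cells relative to untreated cells.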
# A498 = test: Cytotoxicity against human A498 assessed as growth inhibition at 10 uM by NCI protocol relative to control; assay type: functional; conditions: read-out: GI
# In short: (§2)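 Run by NCI as a single-dose screen at 10 μM across the sixty-cell-line panel, which covers nine human tumour tissue types. The read-out is percent growth inhibition of treated cells relative to untreated cells.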
# UO-31 = test: Cytotoxicity against human UO31 assessed as growth inhibition at 10 uM by NCI protocol relative to control; assay type: functional; conditions: read-out: GI; in short: as §1
# ACHN = test: Cytotoxicity against human ACHN assessed as growth inhibition at 10 uM by NCI protocol relative to control; assay type: functional; conditions: read-out: GI; in short: as §2
# SF-268 = test: Cytotoxicity against human SF-268 assessed as growth inhibition at 10 uM by NCI protocol relative to control; assay type: functional; conditions: read-out: GI; in short: as §2
# HL-60 = test: Cytotoxicity against human HL60 assessed as growth inhibition at 10 uM by NCI protocol relative to control; assay type: functional; conditions: read-out: GI; in short: as §2
# MOLT-4 = test: Cytotoxicity against human MOLT-4 assessed as growth inhibition at 10 uM by NCI protocol relative to control; assay type: functional; conditions: read-out: GI; in short: as §2
# CAKI-1 = test: Cytotoxicity against human Caki1 assessed as growth inhibition at 10 uM by NCI protocol relative to control; assay type: functional; conditions: read-out: GI; in short: as §2
# SNB-19 = test: Cytotoxicity against human SNB-19 assessed as growth inhibition at 10 uM by NCI protocol relative to control; assay type: functional; conditions: read-out: GI; in short: as §1
# MDA-MB-468 = test: Cytotoxicity against human MDA-MB-468 assessed as growth inhibition at 10 uM by NCI protocol relative to control; assay type: functional; conditions: read-out: GI; in short: as §2
# K562 = test: Cytotoxicity against human K-562 assessed as growth inhibition at 10 uM by NCI protocol relative to control; assay type: functional; conditions: read-out: GI; in short: as §2
# SN12C = test: Cytotoxicity against human SN12C assessed as growth inhibition at 10 uM by NCI protocol relative to control; assay type: functional; conditions: read-out: GI; in short: as §1
# HOP-62 = test: Cytotoxicity against human HOP-62 assessed as growth inhibition at 10 uM by NCI protocol relative to control; assay type: functional; conditions: read-out: GI; in short: as §2
# NCI-H460 = test: Cytotoxicity against human NCI-H460 assessed as growth inhibition at 10 uM by NCI protocol relative to control; assay type: functional; conditions: read-out: GI; in short: as §2
# IGROV-1 = test: Cytotoxicity against human IGROVI assessed as growth inhibition at 10 uM by NCI protocol relative to control; assay type: functional; conditions: read-out: GI; in short: as §2
# SF-295 = test: Cytotoxicity against human SF-295 assessed as growth inhibition at 10 uM by NCI protocol relative to control; assay type: functional; conditions: read-out: GI; in short: as §2
# NCI-H23 = test: Cytotoxicity against human NCI-H23 assessed as growth inhibition at 10 uM by NCI protocol relative to control; assay type: functional; conditions: read-out: GI; in short: as §2
# OVCAR-4 = test: Cytotoxicity against human OVCAR-4 assessed as growth inhibition at 10 uM by NCI protocol relative to control; assay type: functional; conditions: read-out: GI; in short: as §2
# OVCAR-8 = test: Cytotoxicity against human OVCAR-8 assessed as growth inhibition at 10 uM by NCI protocol relative to control; assay type: functional; conditions: read-out: GI; in short: as §2
# LOX IMVI = test: Cytotoxicity against human LOX IMVI assessed as growth inhibition at 10 uM by NCI protocol relative to control; assay type: functional; conditions: read-out: GI; in short: as §2
# RPMI-8226 = test: Cytotoxicity against human RPMI-8226 assessed as growth inhibition at 10 uM by NCI protocol relative to control; assay type: functional; in short: as §2
# OVCAR-5 = test: Cytotoxicity against human OVCAR-5 assessed as growth inhibition at 10 uM by NCI protocol relative to control; assay type: functional, cell-based; in short: as §2
# T47D [1] = test: Cytotoxicity against human T-47D assessed as growth inhibition at 10 uM by NCI protocol relative to control; assay type: functional; conditions: read-out: GI; in short: as §1
# OVCAR-3 = test: Cytotoxicity against human OVCAR-3 assessed as growth inhibition at 10 uM by NCI protocol relative to control; assay type: functional; conditions: read-out: GI; in short: as §2
# T47D [2] = test: Cytotoxicity against human T47D cells assessed as reduction in cell viability after 3 hrs by MTT assay
# SK-MEL-5 = test: Cytotoxicity against human SK-MEL-5 assessed as growth inhibition at 10 uM by NCI protocol relative to control; assay type: functional; conditions: read-out: GI; in short: as §2
# NCI-H226 = test: Cytotoxicity against human NCI-H226 assessed as growth inhibition at 10 uM by NCI protocol relative to control; assay type: functional; conditions: read-out: GI; in short: as §2
# HCT-15 = test: Cytotoxicity against human HCT-15 assessed as growth inhibition at 10 uM by NCI protocol relative to control; assay type: functional; conditions: read-out: GI; in short: as §2
# BT-549 = test: Cytotoxicity against human BT-549 assessed as growth inhibition at 10 uM by NCI protocol relative to control; assay type: functional; conditions: read-out: GI; in short: as §2
# M14 = test: Cytotoxicity against human M14 assessed as growth inhibition at 10 uM by NCI protocol relative to control; assay type: functional; conditions: read-out: GI; in short: as §2
# EKVX = test: Cytotoxicity against human EKVX assessed as growth inhibition at 10 uM by NCI protocol relative to control; assay type: functional; conditions: read-out: GI; in short: as §2
# NCI-H522 = test: Cytotoxicity against human NCI-H522 assessed as growth inhibition at 10 uM by NCI protocol relative to control; assay type: functional; conditions: read-out: GI; in short: as §2
# PC-3 = test: Cytotoxicity against human PC3 assessed as growth inhibition at 10 uM by NCI protocol relative to control; assay type: functional; conditions: read-out: GI; in short: as §2
# UACC-257 = test: Cytotoxicity against human UACC-257 assessed as growth inhibition at 10 uM by NCI protocol relative to control; assay type: functional; conditions: read-out: GI; in short: as §1
# A549 = test: Cytotoxicity against human A549 assessed as growth inhibition at 10 uM by NCI protocol relative to control; assay type: functional; conditions: read-out: GI; in short: as §2
# MCF7 = test: Cytotoxicity against human MCF7 assessed as growth inhibition at 10 uM by NCI protocol relative to control; assay type: functional; conditions: read-out: GI; in short: as §2
# UACC-62 = test: Cytotoxicity against human UACC-62 assessed as growth inhibition at 10 uM by NCI protocol relative to control; assay type: functional; conditions: read-out: GI; in short: as §1
# CCRF-CEM = test: Cytotoxicity against human CCRF-CEM assessed as growth inhibition at 10 uM by NCI protocol relative to control; assay type: functional; conditions: read-out: GI; in short: as §2
# MDA-MB-231 = test: Cytotoxicity against human MDA-MB-231 assessed as growth inhibition at 10 uM by NCI protocol relative to control; assay type: functional; conditions: read-out: GI; in short: as §2
# NCI-H322M = test: Cytotoxicity against human NCI-H322M assessed as growth inhibition at 10 uM by NCI protocol relative to control; assay type: functional; conditions: read-out: GI; in short: as §2
# MDA-MB-435 = test: Cytotoxicity against human MDA-MB-435 assessed as growth inhibition at 10 uM by NCI protocol relative to control; assay type: functional, cell-based; in short: as §2
# HCT-116 = test: Cytotoxicity against human HCT-116 assessed as growth inhibition at 10 uM by NCI protocol relative to control; assay type: functional; conditions: read-out: GI; in short: as §2
smiles,measurement,setting,value
COc1ccc(-c2csc(NC(=O)CN3CCN(c4cc(=O)n(-c5ccccc5)c5ccccc45)CC3)n2)cc1,inhibition of growth at 10 µM,SR,11.2%
same,inhibition of growth at 10 µM,A498,13%
same,inhibition of growth at 10 µM,UO-31,27.9%
same,inhibition of growth at 10 µM,ACHN,19%
same,inhibition of growth at 10 µM,SF-268,12.4%
same,inhibition of growth at 10 µM,HL-60,30.2%
same,inhibition of growth at 10 µM,MOLT-4,53.1%
same,inhibition of growth at 10 µM,CAKI-1,16.1%
same,inhibition of growth at 10 µM,SNB-19,24.2%
same,inhibition of growth at 10 µM,MDA-MB-468,55.3%
same,inhibition of growth at 10 µM,K562,56.4%
same,inhibition of growth at 10 µM,SN12C,16%
same,inhibition of growth at 10 µM,HOP-62,12.4%
same,inhibition of growth at 10 µM,NCI-H460,15.9%
same,inhibition of growth at 10 µM,IGROV-1,21.5%
same,inhibition of growth at 10 µM,SF-295,22.9%
same,inhibition of growth at 10 µM,NCI-H23,35.7%
same,inhibition of growth at 10 µM,OVCAR-4,70.4%
same,inhibition of growth at 10 µM,OVCAR-8,15.5%
same,inhibition of growth at 10 µM,LOX IMVI,15%
same,growth inhibition (GI),RPMI-8226,inactive
same,growth inhibition (GI),OVCAR-5,inactive
same,inhibition of growth at 10 µM,T47D [1],60%
same,inhibition of growth at 10 µM,OVCAR-3,17.1%
same,IC50,T47D [2],8.11 µM
same,inhibition of growth at 10 µM,SK-MEL-5,53%
same,inhibition of growth at 10 µM,NCI-H226,18.7%
same,inhibition of growth at 10 µM,HCT-15,18%
same,inhibition of growth at 10 µM,BT-549,19.9%
same,inhibition of growth at 10 µM,M14,16.1%
same,inhibition of growth at 10 µM,EKVX,35.2%
same,inhibition of growth at 10 µM,NCI-H522,30.4%
same,inhibition of growth at 10 µM,PC-3,27.5%
same,inhibition of growth at 10 µM,UACC-257,27.8%
same,inhibition of growth at 10 µM,A549,19.7%
same,inhibition of growth at 10 µM,MCF7,26%
same,inhibition of growth at 10 µM,UACC-62,31.1%
same,inhibition of growth at 10 µM,CCRF-CEM,24.9%
same,inhibition of growth at 10 µM,MDA-MB-231,22.4%
same,inhibition of growth at 10 µM,NCI-H322M,12.6%
same,growth inhibition (GI),MDA-MB-435,inactive
same,inhibition of growth at 10 µM,HCT-116,28.9%
